For test [1], the system named is MIN6. The test can be described thus: Protective activity against palmitic acid-induced injury in mouse MIN6 cells assessed as increase in cell proliferation at 10 uM measured after 24 hrs by CCK8 assay. In kind it is functional. The procedure, abridged: (§1)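 Mouse MIN6 β-cells were kept in DMEM (25 mM glucose, 50 μM β-mercaptoethanol, 10% FBS) and grown 24 h on poly-L-lysine to 80–90% confluency. They were then exposed 24 h in serum-free DMEM to 0.4 mM palmitic acid (final) plus compound in 0.1% DMSO (final); liraglutide was the reference. Read-out was CCK-8 absorbance at 450 nm, blank-corrected. Proliferation (%) = (OD sample − OD model)/OD model × 100.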

For test [2], the system named is CHO. The test can be described thus: Induction of autophagy in CHO cells expressing GFP-LC3 assessed as GFP-LC3-2 accumulation at 25 uM measured after 8 hrs by flow cytometry. In kind it is functional, Cricetulus griseus. The procedure, abridged:
(§2)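 CHO cells stably expressing GFP-LC3 (selected in 1 mg/mL G418, maintained in DMEM/10% FBS with 800 μg/mL G418) were grown overnight. They were then treated in triplicate at 10, 25 or 50 μM for 8 h, with 20 μM curcumin as the positive control, alone or with 0.1 μM bafilomycin A1. Cells were trypsinised, washed, saponin-permeabilised, and fluorescence at 488 nm read by flow cytometry (>15,000 events).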

Test [3] has as its system CHO. The test can be described thus: Induction of autophagy in CHO cells expressing GFP-LC3 assessed as GFP-LC3-2 accumulation at 25 uM measured after 8 hrs in presence of bafilomycin A1 by flow cytometry. In kind it is functional, cell-based. The conditions noted are these: Cricetulus griseus. The procedure, abridged:
as §2

Test [4] relates to MIN6. The test can be described thus: Protective activity against palmitic acid-induced injury in mouse MIN6 cells assessed as increase in cell proliferation at 5 uM measured after 24 hrs by CCK8 assay. The test is classed as functional. The procedure, abridged: as §1
Test [5] concerns MIN6. The test can be described thus: Protective activity against palmitic acid-induced injury in mouse MIN6 cells assessed as increase in cell proliferation at 1 uM measured after 24 hrs by CCK8 assay. The test is classed as functional. The procedure, abridged:
as §1

Test [6] has as its system MIN6. Kind of test: Protective activity against palmitic acid-induced injury in mouse MIN6 cells assessed as increase in cell proliferation measured after 24 hrs by CCK8 assay. In kind it is functional, cell-based. The procedure, abridged: as §1
The subject of test [7] is MIN6. Kind of test: Protective activity against palmitic acid-induced injury in mouse MIN6 cells assessed as increase in cell proliferation at 5 and 10 uM measured after 24 hrs by CCK8 assay relative to DMSO control. The test is classed as functional. The procedure, abridged:
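MIN6 mouse β cells grown in DMEM (25 mM glucose, 10% FBS, β-mercaptoethanol) on poly-L-lysine plates to 80−90% confluency, then exposed 24 h in serum-free DMEM to 0.4 mM palmitic acid (final) plus compound in 0.1% DMSO (final). CCK-8 absorbance read at 450 nm, with compound-only blanks. Proliferation change = (OD sample − OD model)/OD model × 100.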

Test [8] concerns CHO. Kind of test: Induction of autophagy in CHO cells expressing GFP-LC3 assessed as GFP-LC3-2 accumulation at 20 uM measured after 8 hrs by flow cytometry relative to control. The test is classed as functional, Cricetulus griseus. The procedure, abridged: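 CHO cells stably expressing GFP-LC3 (clones selected in 1 mg/mL G418) were kept in DMEM with 10% FBS and 800 μg/mL G418, seeded in 24-well plates and grown overnight. They were treated in triplicate for 8 h, with untreated cells as blank and 20 μM curcumin as positive control. Cells were trypsinized, washed with PBS then 0.1% saponin/PBS, and fluorescence at 488 nm was read by flow cytometry (>15,000 events).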

These results are taken from ChEMBL document CHEMBL4477181, “Bioactive Octahydroxylated C21 Steroids from the Root Bark of Lycium chinense” (2016).

Active and inactive are the calls of the source. The calls are words filed in the database; no cut-off is given here.

Consider `CO[C@H]1C[C@H](O[C@H]2[C@@H](O)C[C@H](O[C@H]3CC[C@]4(C)[C@H]5C[C@@H](OC(=O)/C=C/C=C/c6ccccc6)[C@@]6(C)[C@](O)(CC[C@@]6(O)[C@H](C)O)[C@]5(O)C[C@@H](O)[C@@]4(O)C3)O[C@@H]2C)O[C@H](C)[C@H]1O`, for which the Activity in the test on MIN6 [1] is 87.7%; in the test with MIN6 [4], 81.7%; in the test with MIN6 [5], 0.2%; in the test with MIN6 [6], “Dose-dependent effect”. In addition, the entries for the “fold change (FC)” value in the test with CHO [2] and in the test on MIN6 [7] were 2.1 and 2, respectively. The outcome with CHO [3] was Active.

As for `CO[C@H]1C[C@H](O[C@@H]2[C@@H](C)O[C@@H](O[C@H]3[C@@H](O)C[C@H](O[C@H]4CC[C@]5(C)[C@H]6C[C@@H](OC(=O)/C=C/C=C/c7ccccc7)[C@@]7(C)[C@](O)(CC[C@@]7(O)[C@H](C)O)[C@]6(O)C[C@@H](O)[C@@]5(O)C4)O[C@@H]3C)C[C@H]2OC)O[C@H](C)[C@H]1O[C@H]1C[C@@H](OC)[C@H](O)[C@@H](C)O1`, in the test on CHO [2], the “fold change (FC)” value amounted to 1.3. In addition, the outcome in the test on CHO [3] was Active.

For the compound `COc1cc(/C=C/C(=O)CC(=O)/C=C/c2ccc(O)c(OC)c2)ccc1O` [CURCUMIN], in the test with CHO [8], the “fold change (FC)” value came to 1.7.

In the case of `CO[C@H]1C[C@H](O[C@H]2[C@@H](O)C[C@H](O[C@H]3CC[C@]4(C)[C@H]5C[C@@H](OC(=O)/C=C/C=C/c6ccccc6)[C@@]6(C)[C@](O)(CC[C@@]6(O)[C@H](C)O)[C@]5(O)C[C@@H](O)[C@@]4(O)C3)O[C@@H]2C)O[C@H](C)[C@H]1O[C@H]1C[C@@H](OC)[C@H](O)[C@@H](C)O1`, in the test on CHO [2], the “fold change (FC)” value is 2.5. Besides, the result with CHO [3] was Active.

For the compound `C[C@H](O)[C@]1(O)CC[C@@]2(O)[C@]1(C)[C@H](OC(=O)/C=C/C=C/c1ccccc1)C[C@@H]1[C@@]3(C)CC[C@H](O)C[C@]3(O)[C@H](O)C[C@]12O`, the Activity is 8.8% with MIN6 [1], 4.2% in the test with MIN6 [4], -3.1% in the test on MIN6 [5] and “Dose-dependent effect” with MIN6 [6].

Take `CCCCCCCCCCCCCCCC(=O)N[C@@H](CCC(=O)NCCCC[C@H](NC(=O)[C@H](C)NC(=O)[C@H](C)NC(=O)[C@H](CCC(N)=O)NC(=O)CNC(=O)[C@H](CCC(=O)O)NC(=O)[C@H](CC(C)C)NC(=O)[C@H](Cc1ccc(O)cc1)NC(=O)[C@H](CO)NC(=O)[C@H](CO)NC(=O)[C@@H](NC(=O)[C@H](CC(=O)O)NC(=O)[C@H](CO)NC(=O)[C@@H](NC(=O)[C@H](Cc1ccccc1)NC(=O)[C@@H](NC(=O)CNC(=O)[C@H](CCC(=O)O)NC(=O)[C@H](C)NC(=O)[C@@H](N)Cc1cnc[nH]1)[C@@H](C)O)[C@@H](C)O)C(C)C)C(=O)N[C@@H](CCC(=O)O)C(=O)N[C@@H](Cc1ccccc1)C(=O)N[C@H](C(=O)N[C@@H](C)C(=O)N[C@@H](Cc1c[nH]c2ccccc12)C(=O)N[C@@H](CC(C)C)C(=O)N[C@H](C(=O)N[C@@H](CCCNC(=N)N)C(=O)NCC(=O)N[C@@H](CCCNC(=N)N)C(=O)NCC(=O)O)C(C)C)[C@@H](C)CC)C(=O)O` [LIRAGLUTIDE]: in the test with MIN6 [5], the Activity turned out to be 19.1%.

For `CO[C@H]1C[C@H](O[C@H]2[C@@H](O)C[C@H](O[C@H]3CC[C@]4(C)[C@H]5C[C@@H](OC(=O)/C=C/C=C/c6ccccc6)[C@@]6(C)[C@](O)(CC[C@@]6(O)[C@H](C)O)[C@]5(O)C[C@H](O)[C@@]4(O)C3)O[C@@H]2C)O[C@H](C)[C@H]1O[C@H]1C[C@@H](OC)[C@H](O)[C@@H](C)O1`, the “fold change (FC)” value in the test on CHO [2] is given as 3.1. For the same compound, the result with CHO [3] was Active.

In the case of `C[C@H](O)[C@]1(O)CC[C@@]2(O)[C@]1(C)[C@H](OC(=O)/C=C/C=C/c1ccccc1)C[C@@H]1[C@@]3(C)CC[C@H](O[C@H]4C[C@H](O)[C@H](O)[C@@H](C)O4)C[C@]3(O)[C@H](O)C[C@]12O`, the Activity in the test with MIN6 [1] was 11.2%; in the test with MIN6 [4] it was 4%; with MIN6 [5], 1.5%; in the test on MIN6 [6], “Dose-dependent effect”.
